Data published in the RNAGym collection of RNA variant scans (doi:10.1126/science.aae0568).
This sample holds only a part of the variants without activity.

B1: tRNA (parent)
chain: GUUCCGUUGGCGUAAUGGUAACGCGUCUCCCUCCUAAGGAGAAGACUGCGGGUUCGAGUCCCGUACGGAACG

Variants of: B1
Experiment: yeast fitness relative to wild type (ratio to wild type); higher = fitter; tRNA-Arg(CCU), competitive growth, 37 C, YPD
Outline: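 Amplicons of the tRNA-Arg(CCU) gene were sequenced, 100-nucleotide paired-end, from the start population and from each end population of a pooled yeast competition. The competition, in six parallel replicates, lasted 24 hours in YPD at 37°C. Fitness relative to wild type was calculated from changes in genotype frequencies. Genotypes had to have ≥ 100 starting reads, and estimates < 0.5 were set to 0.5.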

Variant	yeast fitness
GAUCCGUUGGCGUAAUGGUAACGCGUCUCCCUCGUAAGGAGAAGACUGCGGGUUCGAGUCCCGUACGGAACG [U2A C34G]	0.604
GAUCCGUUAGCGAAAUGGUAACGCGUCUCCCUCCUAAGGAGAAGACUGCGGGUUCGAGUCCCGUACGGAACG [U2A G9A U13A]	0.645
GAUCCGUUGGCGUAAUGGUAACGUGUCUCUCUGCUCCGGAGCAGACUGCGGGUUCGAGUCCCGUUCGGAACG [U2A C24U C30U C33G A36C A37C A42C A65U]	≤ 0.5
GAUCCGUUGGCGUAAUGGUAACACGUCUCCCUCCUAAGGAGAAGACUGCGGGUUCGAGUCCCGUACGGAACG [U2A G23A]	0.867
GAUCCCUUGGCGUAAUGGUAACGCGUCUCCCUCCUAAAGAGAAGACUGCGGGUUCGAGUCCCGUACGGAACG [U2A G6C G38A]	0.592
GAUCCGUUGGCGUAAUGGUAACGCGUCUCACUCCUAAGGAGAAGACUGCGGAUUCGAGUCCCGUUCGGAACG [U2A C30A G52A A65U]	≤ 0.5
GAUCCGUUGGCGUAAUGGUAACGCGUCUCCCUCCUAAGGAGAAGACUGCGGGUUCGAGUCCUGUACGGAACG [U2A C62U]	0.899
GAUCCGUUGGCGUAAUCGUAACGCGUCUCCCUCCUAAGGAGAAGACUGCGGGUUCGAGUCCCGUACGGAUCG [U2A G17C A70U]	0.572
GAUCCGUUGGCGUAAUGGUAACGCGUCUCCGUCCUAAGGAGAAGACUGCGGGUUCGAGUCGCGUACGGAACG [U2A C31G C61G]	≤ 0.5
GAUCCCUUGGCGUAACGGUAACGUGUCUCCCUCCUAAGGAGAAGAGUGAGGGUUCGAGUCUCGUACGGAACG [U2A G6C U16C C24U C46G C49A C61U]	≤ 0.5
GAUCCGUUGGUGUAAUAGUAACGCGUCUGCGUCCUACGGAGAAGACUGCGGGUUCGAGUCCCGUAAGGAACG [U2A C11U G17A C29G C31G A37C C66A]	≤ 0.5
GAUCCGUUGGCGUAAUGGUAACGCGUCUCCCUCCUAAGGAGAAAACUGCGGGUUCGAGUCCCGUAUGGAACG [U2A G44A C66U]	0.588
GAUCGGUUGGCGUAAUGGUAACGCGUCUCCCUCCUAAGGGGAAGCCUGCGGGUUCGAGUCCCGUACGGAACG [U2A C5G A40G A45C]	≤ 0.5
GAUCCGUUGGCGUAAUGGUAACGCGUCUACCUCCUAAGGAGGAGACUGCGGGUACGAGUGCCGUACGAAACG [U2A C29A A42G U54A C60G G68A]	≤ 0.5
GAUCAGUUGGCGUAAUGGUAACGCGUCUCCCUCCUAAGGAGAAGACUGCGGGUUCCAGUCCCGUACGGAACG [U2A C5A G56C]	0.56
GAUCAGUUGGCGUAAUGGUAACGCGUCUCCCUCCUAAGGAGAAGACUGCGGGUUCAAGUCCCGUACGGAACG [U2A C5A G56A]	0.526
GAUCCGUUGGCGUAAUGGUAACGGGUCCCCCUCCUAAGGUGAAGACUGCGGGUUCGAGUCCCGUACGGAACG [U2A C24G U28C A40U]	≤ 0.5
GAUCCGUUGGCAUAAUGGUAACGCGUCUCACUCCUAAGGAGAUGACUGCGGGUUCGGGUACCGUACAGAACG [U2A G12A C30A A43U A57G C60A G67A]	≤ 0.5
GAUCCGUUGGCGUAAUCGUAACGUGUCUCCCUUCUGAGGAGAAGACUGCGGGUCCGAGUCCCGUACGGAACG [U2A G17C C24U C33U A36G U54C]	≤ 0.5

Variant	yeast fitness
GAUCCACUGGCGUACUGGUAACGCGUCUGCCUUCUAAGGAGAAGACUGCGGGUUCGAGUCCCGUACGUAACG [U2A G6A U7C A15C C29G C33U G68U]	≤ 0.5
GAUCGGUUGGCGUAAUGGUAACGCAUCUCCCUCCUAAGGAGAAGACUGCGGGUUCGAGUCCCGUAUGGAACG [U2A C5G G25A C66U]	0.532
GAUCCGUUGGCCUAAUGGUAACGCGUCUCCCUCCUCAGGAGAAGACUGCGGGUUCGAGUCCCGUACGGAACG [U2A G12C A36C]	≤ 0.5
GAUCCGUUGGCGUAAUGGUAACGUGUCUCCGUCCUAAGGAGAAAACUGCGGGUUCGAGUCCCGUACGGAACG [U2A C24U C31G G44A]	≤ 0.5
GAUCCGUUGGCGUAAUGGUAAUGCGUCUCCCUCCUAAGGAGAAGACUGCGGGUUCAAGUCCCGUACGGAACG [U2A C22U G56A]	0.551
GAUCCGUUGGGGUAAUGGCAACGCGUCUCCCUCCUAAGGAGAAGACUGCGGGUUCGAGUUCCGUACGGAACG [U2A C11G U19C C60U]	≤ 0.5
GAUCCGUUGGCGUAAUGGUAACGCGUCUCCAUCCUAAGGAGAAGACCGCGGGUUCGAGUCCCGUACGGUACG [U2A C31A U47C A69U]	≤ 0.5
GAUCCGUUGGCGUAAUGGUAACGCGUCUGCCUCCUAAGGAGAAGACUGCGGGUUCGAAUCCCGUACGGAACG [U2A C29G G58A]	≤ 0.5
GAUCAGUUGGCGUAAUGGUAACGCGUCUCCCUCCUAAGGAGAAGACUGCGGGUUUGAGUCCCGUACGGAACG [U2A C5A C55U]	≤ 0.5
GAUCCGUUGGUGUAAUGGUAACGCGUCUCCCUCCUAAGGAGAAGACUGCGGGUUCGAGUCCCGUACGGAACG [U2A C11U]	0.894
GAUCCGUUGGCGUAAUGGUAAUGCGUCUCCCUCCUAAGGCGAAGACUGCGGGUUCGACUCCCGUAUGGAACG [U2A C22U A40C G58C C66U]	≤ 0.5
GAUCCGUUAGCGUAAUGGUAACGCGUCUCCCUCCUACGGAGCAGACUGCGGGUUCGAGUCGCGUACGGAACG [U2A G9A A37C A42C C61G]	≤ 0.5
GAUCCGUUGGCGUAAUGGUAACGCGUCUCCCUCCUAAGGAGAAGACUGAGGGUUCGAGUCGCGUACGGAACG [U2A C49A C61G]	0.505
GAUCCGUUGGUGUAAUGCUAACGCGUCUCCUUCCUAAGGAGGAGACUGCGGGUUCGAGUCCUGUACGGAACG [U2A C11U G18C C31U A42G C62U]	≤ 0.5
GAUCAGUUGGCGUAAUGGUAACGCGUUUCCCUCCUAAGGAGAAAACUGCGGGUUCGAGUCCCGUACGGAACG [U2A C5A C27U G44A]	≤ 0.5
GAUCCGUUGGCGUAAUGGUAACGCGUCUCCCUCGUAAGGAGAAGACUGAAGGUUCGAGUCCCGUACGGAACG [U2A C34G C49A G50A]	0.517
GAUCUGUUGGCGUAAUGGUAACGCGUCUCCCUCCUAAGGAGAAGACUGCGGGUUCGAGUCCCGUACGGCACG [U2A C5U A69C]	0.687
GAUCAGUUGGCGUAAUGGUAACGCGUCUCCCUCCUAAGGUGAAGACUGCGGGUUCGAGUCCCGUACGGAACG [U2A C5A A40U]	0.647
